The values that follow come from ChEMBL document CHEMBL3232994, “Searching for new derivatives of neocryptolepine: synthesis, antiproliferative, antimicrobial and antifungal activities” (Eur J Med Chem, 2014).

Calls of active or inactive are those of the source. No cut-off for these calls is given here.

Assay [1] concerns Staphylococcus aureus. Briefly: Antibacterial activity against Staphylococcus aureus ATCC 29213 assessed as growth inhibition after 18 hrs by two-fold serial dilution method. It is filed as functional. The note with it: ATCC 29213, 18 h. In outline: (§1)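 Twofold serial agar dilution on Mueller–Hinton II agar per CLSI. Final inoculum 10⁴ CFU/mL, except Enterococcus hirae ATCC 10541 at 10⁵ CFU/mL. MIC read after 18 h at 35 °C.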

For the next assay, the system named is Bacillus spizizenii. Briefly: Antibacterial activity against Bacillus subtilis ATCC 6633 assessed as growth inhibition after 18 hrs by two-fold serial dilution method. The note with it: ATCC 6633, 18 h. Format: functional. The method, boiled down: as §1
The subject of assay [2] is Micrococcus luteus. Briefly: Antibacterial activity against Micrococcus luteus ATCC 9341 assessed as growth inhibition after 18 hrs by two-fold serial dilution method. The note with it: ATCC 9341, 18 h.
The test system of assay [3] is Candida albicans. The assay can be described thus: Antifungal activity against Candida albicans ATCC 10231 assessed as growth inhibition after 18 hrs by two-fold serial dilution method. It is filed as functional. The conditions noted are these: ATCC 10231, 18 h. In outline: (§2)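 MIC by twofold serial dilution on RPMI agar per CLSI. Final inoculum 10⁴ CFU/mL. Plates read after 18 h at 35 °C.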

The subject of the next assay is Candida parapsilosis. The assay can be described thus: Antifungal activity against Candida parapsilosis ATCC 22019 assessed as growth inhibition after 18 hrs by two-fold serial dilution method. Format: functional. The conditions noted are these: Lodderomyces parapsilosis, ATCC 22019, 18 h.
Assay [4] concerns Staphylococcus epidermidis. Briefly: Antibacterial activity against Staphylococcus epidermidis ATCC 12228 assessed as growth inhibition after 18 hrs by two-fold serial dilution method. Format: functional. The conditions noted are these: ATCC 12228, 18 h. In outline: as §1
Assay [5] deals with Staphylococcus aureus. The assay can be described thus: Antibacterial activity against Staphylococcus aureus NCTC 4163 assessed as growth inhibition after 18 hrs by two-fold serial dilution method. It is filed as functional. The conditions noted are these: NCTC 4163, 18 h. The method, boiled down: as §1
The test system of a further assay is MCF7. The assay can be described thus: Cytotoxicity against human MCF7 cells assessed as growth inhibition after 72 hrs by SRB assay. It is filed as functional, cell-based. The note with it: MCF7, 72 h. The method, boiled down: (§3)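 Cells were seeded at 10⁴/well in RPMI 1640/Opti-MEM (1:1) with 5% FBS, plus 0.01 mg/mL insulin for MCF-7, 24 h before dosing. Agents in water/medium were given at four tenfold final levels for 72 h. Cells were fixed with cold 50% TCA (1 h, 4 °C), stained with 0.4% SRB, cell-free blank. Triplicate wells, 3–5 repeats. IC50 relative to untreated control.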

Another assay deals with LoVo. Briefly: Cytotoxicity against human LoVo cells assessed as growth inhibition after 72 hrs by SRB assay. Format: functional, cell-based. The method, boiled down:
as §3

For a further assay, the system named is Bacillus cereus. Briefly: Antibacterial activity against Bacillus cereus ATCC 11778 assessed as growth inhibition after 18 hrs by two-fold serial dilution method. Format: functional. The note with it: ATCC 11778, 18 h. The method, boiled down: as §1
Assay [6] relates to Candida albicans. The assay can be described thus: Antifungal activity against Candida albicans ATCC 90028 assessed as growth inhibition after 18 hrs by two-fold serial dilution method. Format: functional. The note with it: ATCC 90028, 18 h. In outline: as §2
The subject of a further assay is KB. Briefly: Cytotoxicity against human KB cells assessed as growth inhibition after 72 hrs by SRB assay. Format: functional, cell-based. In outline:
as §3

Assay [7] has as its system Candida albicans. Briefly: Antifungal activity against Candida albicans SN250 assessed as inhibition of biofilm formation < MIC after 24 hrs by XTT reduction assay. Format: functional, organism-based.
The test system of the next assay is BALB/3T3. Briefly: Cytotoxicity against mouse BALB/3T3 cells assessed as growth inhibition after 72 hrs by SRB assay. It is filed as cell-based. The note with it: BALB/3T3, 72 h. In outline: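 Mouse fibroblasts were kept in Dulbecco medium with 10% FBS, L-glutamine and pyruvate, and seeded at 10⁴/well 24 h before dosing. Agents were given at four tenfold final levels for 72 h. Cells were TCA-fixed (50%, 4 °C, 1 h) and stained with 0.4% SRB in 1% acetic acid. Triplicate wells, 3–5 repeats. IC50 versus untreated cells.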
For orientation: In SRB staining, fixed cells bind dye roughly in proportion to their protein.

The subject of a further assay is A549. The assay can be described thus: Cytotoxicity against human A549 cells assessed as growth inhibition after 72 hrs by SRB assay. The conditions noted are these: A549, 72 h. It is filed as functional, cell-based. The method, boiled down:
as §3

Another assay relates to Enterococcus hirae. The assay can be described thus: Antibacterial activity against Enterococcus hirae ATCC 10541 assessed as growth inhibition after 18 hrs by two-fold serial dilution method. The conditions noted are these: ATCC 10541, 18 h. Format: functional. In outline:
as §1

Assay [8] concerns Candida albicans. The assay can be described thus: Antifungal activity against Candida albicans SN250 assessed as growth inhibition after 18 hrs by two-fold serial dilution method. Format: functional. The note with it: SN250, 18 h.
Assay [9] concerns Staphylococcus aureus. Briefly: Antibacterial activity against Staphylococcus aureus ATCC 25923 assessed as growth inhibition after 18 hrs by two-fold serial dilution method. Format: functional. The note with it: ATCC 25923, 18 h. The method, boiled down: as §1
In assay [10] the test system is Micrococcus luteus. Briefly: Antibacterial activity against Micrococcus luteus ATCC 10240 assessed as growth inhibition after 18 hrs by two-fold serial dilution method. It is filed as functional. The conditions noted are these: ATCC 10240, 18 h. In outline: as §1
Assay [11] deals with Staphylococcus aureus. Briefly: Antibacterial activity against Staphylococcus aureus ATCC 6538 assessed as growth inhibition after 18 hrs by two-fold serial dilution method. It is filed as functional. The note with it: ATCC 6538, 18 h. The method, boiled down: as §1

Take `Cc1c2c3ccccc3nc-2n(C)c2ccc(NC(=O)CN)cc12.Cl`: the MIC in the assay with Staphylococcus aureus [1] came to 12.5 µg/mL; with Bacillus spizizenii, 12.5 µg/mL; in the assay with Micrococcus luteus [2], 6.25 µg/mL; in the assay on Candida albicans [3], 100 µg/mL; with Candida parapsilosis it was 100 µg/mL; in assay [4], 12.5 µg/mL. Besides, the MIC with Staphylococcus aureus [5] turned out to be 12.5 µg/mL; with Bacillus cereus it was 50 µg/mL; with Candida albicans [6] it was 100 µg/mL; in the assay with Enterococcus hirae, 100 µg/mL; with Candida albicans [8], 15.6 µg/mL; in the assay on Staphylococcus aureus [9] it was 12.5 µg/mL. The MIC with Micrococcus luteus [10] and in the assay on Staphylococcus aureus [11] was 12.5 µg/mL in each case. Further, the concentration for half-maximal inhibition (IC50) in the assay on MCF7 worked out at 460 nM; in the assay on LoVo it was 60 nM; in the assay with KB it was 420 nM; with BALB/3T3 it was 420 nM; with A549 it was 80 nM. The inhibition entry with Candida albicans [7] is “Active”.

As a reminder, the MIC is the lowest concentration found to suppress growth. Usually IC50 stands for the point on the concentration scale where inhibition reaches its midpoint.
